Results collected from several papers.
Protocols differ between the studies behind these lines.
Target: Mitogen-activated protein kinase 8 (MAPK8, Homo sapiens, UniProt P45983)

SMILES | assay | setting | remaining binding [%]
N#Cc1ccccc1CSc1nnc2c(n1)[nH]c1ccccc12 | binding, competition with immobilised ligand | 10 µM | 96
C[C@@H]1CCN(c2nccc(-c3cnn4ncccc34)n2)C1 | binding, competition with immobilised ligand | 1 µM | 23
Cc1cnc(Nc2ccc(C(=O)N3CCC(N4CCCC4)CC3)cc2)nc1-c1cc2ccccc2s1 | binding, competition with immobilised ligand | 1 µM | 4.5
O=C(O)c1cc(-c2ccc(C3CCNCC3)cc2)c2ccc(-c3ccc(C(F)(F)F)cc3)cc2c1 | cell-free assay, competition with immobilised ligand | 1 µM | 100
C[C@@H]1CN(c2ccc3ncc(-c4ccc5[nH]nc(C6CC6)c5c4)n3n2)C[C@H](C)O1 | binding, competition with immobilised ligand | 0.5 µM | 54
Cc1c(NC(=O)c2cc(C(N)=O)nc3cc(F)ccc23)c(C(F)(F)F)nn1Cc1ccc(C(C)(C)C)cc1 | cell-free assay, competition with immobilised ligand | 1 µM | 100
O=C(c1ccc(Nc2nccc(-c3cc4ccccc4s3)n2)cc1)N1CCC(N2CCCC2)CC1 | binding, competition with immobilised ligand | 1 µM | 2.4
Nc1ncc2c(n1)-c1c([nH]c3ccc(C#CC4CC4)cc13)CCCC2 | binding, competition with immobilised ligand | 1 µM | 66
Cc1cnn2ncc(-c3ccnc(N(C)C)n3)c2c1 | binding | 1 µM | 67
O=c1nc(-c2ccccn2)sc2ccccc12 | binding, competition with immobilised ligand | 1 µM | 100
CN(C)c1ncc(F)c(-c2cnn3ncccc23)n1 | binding, competition with immobilised ligand | 1 µM | 76
C[C@H](NC(=O)c1cnc2n1[C@](C)(Cc1ccc(C#N)cc1)C(=O)N2c1cc(Cl)c(F)c(Cl)c1)C(=O)NC1(c2ccccn2)CC1 | cell-free assay, competition with immobilised ligand | 1 µM | 81
c1cnn2ncc(-c3ccnc(N4CCC45COC5)n3)c2c1 | binding, competition with immobilised ligand | 1 µM | 26
COC(=O)Nc1nc2ccc(C(=O)c3ccccc3)cc2[nH]1 | cell-free assay, competition with immobilised ligand | 10 µM | 14
O=C(NCCCN1CCOCC1)c1ccc(Nc2ncc(Cl)c(-c3ccc(Cl)s3)n2)cc1 | binding, competition with immobilised ligand | 1 µM | 2.5
C[C@H](c1ccc(F)cc1)N(Cc1cccc(C(=O)O)c1)C(=O)c1cnc2ccccc2c1 | cell-free assay, competition with immobilised ligand | 1 µM | 100
c1cncc(-c2cccc(Nc3nccc(NC4CCCCC4)n3)c2)c1 | binding, competition with immobilised ligand | 10 µM | 24
CN(C)c1nccc(-c2cnn3ncccc23)n1 | binding, competition with immobilised ligand | 1 µM | 100
COc1cnc(Nc2cccc(S(N)(=O)=O)c2)nc1N1CCN(c2ccccc2)C(=O)C1 | binding, competition with immobilised ligand | 1 µM | 76
CC(=O)N1CCC(c2ccc(C(=O)NC(=N)N)cc2C(F)(F)F)CC1 | cell-free assay, competition with immobilised ligand | 1 µM | 73
CN(c1nccc(-c2cnn3ncccc23)n1)C1CC1 | binding | 1 µM | 100
O=C(NCC1CCOCC1)c1n[nH]cc1NC(=O)c1c(F)cccc1F | binding, competition with immobilised ligand | 1 µM | 16
N[C@@H]1CCN(c2nccc(-c3cnn4ncccc34)n2)C1 | binding | 1 µM | 27
Cn1nc(C(=O)NCc2ccc(C(=O)O)cc2)cc1-c1ccc2[nH]ccc2c1 | cell-free assay, competition with immobilised ligand | 0.1 µM | 88
